# Compound activity from PubChem.
# Dyrk1A ADPGlo: blocks rat Dyrk1A kinase activity; Q63470; ADP-Glo luminescence, NFATc1 peptide; inhibition, % at 12.5 µM; actives 0.43% (n = 310,000); AID 504441; in the data active means inhibition above about 50%
# CAL PDZ FP-1: blocks peptide binding to human CAL PDZ domain | purified CAL PDZ, TMR-peptide fluorescence polarization, 1 h | inhibition, % at 20 µM | actives 0.02% (n = 330,000) | Q9HD26;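 active means highest replicate inhibition of at least 40%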
#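 Material: tagged CAL PDZ domain; buffer or medium: 25 mM sodium phosphate pH 7.4, 150 mM NaCl, TCEP, IgG, Thesit; compound dosing: single point, 20 µM; schedule: 1 h incubation at room temperature before polarization reading; measured by: FP readout, S and P plane fluorescence; read-out basis: percent inhibition from loss of millipolarization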
# CAL PDZ FP-2: blocks peptide binding to the human CAL PDZ domain; inhibition, % at 24.9 µM; AID 602252; actives 0.92% (n = 300,000); purified CAL PDZ, TMR-peptide fluorescence polarization, 1 h; Q9HD26;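 active means mean inhibition of at least 30% with at least half of replicates also reaching 30%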
# ARNT-TACC3 inh: disrupts binding between human ARNT and TACC3 | AID 623870 | Q9Y6A5 | actives 0.66% (n = 390,000) | inhibition, % at 9.99 µM | AlphaScreen His-ARNT PAS-B/GST-TACC3 binding, luminescence; TACC3 fragment carries E629A point mutation;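 active means mean inhibition of replicates at least 50% and at least half of replicates each reaching 50%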
# ARNT Alpha ctr: interferes with AlphaScreen signal, flagging false ARNT-TACC3 hits. shares compounds with ARNT-TACC3 inh. His-ARNT PASB-GST AlphaScreen artifact counter-screen, luminescence. AC50, µM (series often up to 68 µM). actives 50% (n = 1,200);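 active means every separate test run was called active for a drop in luminescence, with AC50 within twice the top valid dose, actives reach about 71 µM in these data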
# A number is an active result; . = inactive; / = no result shown. This is a sample that favours compounds with a hit; in the whole collection about 1.4% have one here.
SMILES,Dyrk1A ADPGlo,CAL PDZ FP-1,CAL PDZ FP-2,ARNT-TACC3 inh,ARNT Alpha ctr
C[C@@H]1CCCCO[C@@H](CN(C)S(=O)(=O)c2ccc(Cl)cc2)[C@H](C)CN([C@H](C)CO)C(=O)c2cc(NS(=O)(=O)c3cccs3)ccc2O1,/,/,/,.,/
C[C@@H]1CN([C@@H](C)CO)C(=O)c2cc(C3=CCCCC3)cnc2O[C@@H]1CN(C)C(=O)c1ccncc1,/,/,/,.,/
O=C(Nc1ccc2ccccc2n1)c1cc(-c2ccccc2)on1,/,/,/,/,.
CCCNC(=O)C[C@@H]1CC[C@H]2[C@H](COc3ccc(NC(=O)Nc4cccc(C)c4)cc3C(=O)N2C)O1,/,/,/,.,/
CCCCCC1CC(CC(=O)Nc2nncs2)C(=O)O1 (configuration not stated),.,.,.,.,/
CCNC(=O)/C(C#N)=C/c1c(N2CCN(c3cccc(Cl)c3)CC2)nc2c(C)cccn2c1=O,.,.,.,.,/
Cc1ccccc1CC(=O)NC1CCCc2ccccc21 (configuration not stated),.,.,.,.,/
Cc1ccc(-n2c(O)c(C=Nc3ccc4c(c3)OCO4)c3ccccc3c2=O)cc1C,.,.,.,.,/
CN1CCN(C(=O)C[C@@H]2C[C@@H]3c4cc(NC(=O)NC5CCCC5)ccc4O[C@@H]3[C@@H](CO)O2)CC1,/,/,/,.,/
CCCCC(=O)NC(c1cccc([N+](=O)[O-])c1)c1ccc2cccnc2c1O (configuration not stated),.,.,.,61,8.1µM
C=CCn1c(SCC(=O)O)nc2sc(CC)cc2c1=O,.,.,/,.,/
Cc1nnsc1C(=O)N1CCCC(N2CCN(c3ccc(F)cc3)CC2)C1 (configuration not stated),.,.,.,.,/
CN(C)CCN(C(=O)c1ccc2c(c1)CCCC2)c1nc2cc3c(cc2s1)OCCO3,.,.,.,52,24µM
Cc1ccc(S(=O)(=O)Nc2ccc3c(c2)C(=O)N(C)[C@H]2CC[C@H](CC(=O)O)O[C@@H]2CO3)cc1,/,/,/,.,/
Cc1ccc(Nc2c(-c3ccccn3)nc3cc(C)ccn23)cc1,.,.,.,62,13µM
O=C1c2cccnc2C(=O)N1Cc1ccc(S(=O)(=O)NCc2ccco2)s1,.,.,.,57,.
Cn1c(NC(=O)c2cc(-c3ccccc3)on2)nc2ccccc21,/,/,/,/,.
N#C/C(=C\c1c(N2CCN(c3ccccc3)CC2)nc2ccccn2c1=O)S(=O)(=O)c1ccccc1,.,.,.,.,/
O=C(C[C@@H]1CC[C@H]2[C@@H](COC[C@H](O)CN2Cc2cc(F)cc(F)c2)O1)NC1CCCC1,/,/,/,.,/
